Converted amounts (≈) assume the structure as drawn.
Columns and labels:
[1] = Cmax in Wistar rat at 10 mg/kg administered via oral gavage by LC/MS/MS analysis; type: ADME, organism-based; set-up: dose 10 mg/kg, route oral; details: in vivo
In short: (§1)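 Fasted male Wistar rats given 10 mg/kg PO as a suspension in 1% Tween 80, 0.5% w/v NaCMC. Serial plasma sampling (K2EDTA) at 0.25–24 h, acetonitrile precipitation, LC/MS/MS. Non-compartmental analysis per animal; bioavailability calculated against the 3 mg/kg IV group; mean of n=4.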

[2] = target: CYP2C19 (Homo sapiens, UniProt P33261); assay: Inhibition of CYP2C19 in human liver microsomes at 5 to 25 uM using (S)mephenytoin as substrate preincubated for 5 mins with substrate followed by NADPH addition measured after 40 mins by LC-MS/MS analysis; type: ADME; details: human liver microsomes, probe (S)-mephenytoin
[3] = Equilibrium aqueous solubility of the compound at pH 4 after 4 hrs; type: physicochemical; details: aqueous medium
[4] = target: T1, Adenosine receptor A2b (Homo sapiens, UniProt P29275); assay: Antagonist activity at human adenosine A2B receptor expressed in HEK293 cell membranes assessed as decrease in NECA/forskolin-induced cAMP level pretreated for 15 mins followed by agonist addition for 15 mins and subsequent forskolin stimulation measured after 30 mins; type: functional, cell-based
T1 sequence (P29275 whole entry): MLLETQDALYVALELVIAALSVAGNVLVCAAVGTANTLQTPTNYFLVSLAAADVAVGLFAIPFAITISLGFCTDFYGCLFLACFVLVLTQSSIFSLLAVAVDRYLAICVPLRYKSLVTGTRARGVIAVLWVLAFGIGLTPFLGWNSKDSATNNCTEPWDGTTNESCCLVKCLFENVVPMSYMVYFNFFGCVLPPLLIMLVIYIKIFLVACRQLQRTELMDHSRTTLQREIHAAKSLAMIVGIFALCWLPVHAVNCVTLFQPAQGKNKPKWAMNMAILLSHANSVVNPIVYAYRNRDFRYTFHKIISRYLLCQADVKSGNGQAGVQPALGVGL

[5] = Volume of distribution at steady state in Wistar rat at 3 mg/kg, iv by LC/MS/MS analysis; type: ADME, organism-based; details: in vivo, read-out: Vdss
In short: (§2)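 Male Wistar rats (230 ± 15 g), fasted overnight, given 3 mg/kg IV via tail vein as a solution (0.6 mg/mL, 5 mL/kg) in NMP-based vehicles with acetate buffer pH 4.2. Serial plasma sampling (K2EDTA) from 0.008 to 24 h. Acetonitrile precipitation, then LC/MS/MS. Non-compartmental analysis per animal; mean of n=4.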

[6] = Metabolic stability in rat hepatocytes assessed as parent compound remaining at 1 uM measured at 60 mins post dose by LC-MS/MS analysis; type: ADME, cell-based, Hepatocyte; details: read-out: Stability
[7] = target: hERG (KCNH2) (Homo sapiens, UniProt Q12809); assay: Inhibition of [3H]-astemizole binding to human ERG at 30 uM after 2 hrs by liquid scintillation counting method relative to control; details: probe [3H]-astemizole
[8] = Oral bioavailability in Wistar rat at 10 mg/kg administered via gavage by LC/MS/MS analysis; type: ADME, organism-based; details: in vivo; in short: as §1
[9] = Elimination half-life in Wistar rat at 3 mg/kg, iv by LC/MS/MS analysis; type: ADME, organism-based; details: in vivo, read-out: beta t1/2 (converted); in short: as §2
[10] = system: Liver; assay: Metabolic stability in rat liver microsomes assessed as metabolic rate at 1 uM preincubated for 5 mins followed by addition of NADPH measured after 3 to 30 mins by LC-MS/MS analysis; type: ADME, microsome
[11] = target: Adenosine receptor A2a (Homo sapiens, UniProt P29274); assay: Antagonist activity at human adenosine A2A receptor expressed in HEK293 cell membranes assessed as decrease in CGS-21680-induced cAMP level pretreated for 15 mins followed by agonist addition for 30 mins
[12] = Tmax in Wistar rat at 10 mg/kg administered via oral gavage by LC/MS/MS analysis; type: ADME, organism-based; details: in vivo; in short: as §1
[13] = target: T2, Cytochrome P450 1A2 (Homo sapiens, UniProt P05177); assay: Inhibition of CYP1A2 in human liver microsomes at 5 to 25 uM using phenacetin as substrate preincubated for 5 mins with substrate followed by NADPH addition measured after 10 mins by LC-MS/MS analysis; type: ADME; details: microsomes, 10 min, 25 µM
T2 sequence (P05177 whole entry): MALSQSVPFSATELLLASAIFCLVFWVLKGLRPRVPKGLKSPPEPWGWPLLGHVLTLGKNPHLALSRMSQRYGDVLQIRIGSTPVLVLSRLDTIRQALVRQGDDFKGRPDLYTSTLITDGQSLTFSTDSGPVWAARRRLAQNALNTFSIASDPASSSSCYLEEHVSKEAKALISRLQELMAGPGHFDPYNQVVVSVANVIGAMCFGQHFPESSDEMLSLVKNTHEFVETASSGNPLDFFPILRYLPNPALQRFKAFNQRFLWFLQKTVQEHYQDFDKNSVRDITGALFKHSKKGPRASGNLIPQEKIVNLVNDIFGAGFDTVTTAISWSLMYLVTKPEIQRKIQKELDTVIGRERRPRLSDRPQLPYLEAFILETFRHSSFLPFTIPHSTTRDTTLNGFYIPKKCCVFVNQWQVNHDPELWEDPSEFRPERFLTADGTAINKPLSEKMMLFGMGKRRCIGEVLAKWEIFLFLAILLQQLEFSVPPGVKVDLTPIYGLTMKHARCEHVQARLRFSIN

[14] = target: Cytochrome P450 2D6 (Homo sapiens, UniProt P10635); assay: Inhibition of CYP2D6 in human liver microsomes at 5 to 25 uM using dextromethorphan as substrate preincubated for 5 mins with substrate followed by NADPH addition measured after 10 mins by LC-MS/MS analysis; type: ADME; details: microsomes, 10 min, 25 µM
[15] = target: Cytochrome P450 2C9 (Homo sapiens, UniProt P11712); assay: Inhibition of CYP2C9 in human liver microsomes at 5 to 25 uM using diclofenac as substrate preincubated for 5 mins with substrate followed by NADPH addition measured after 10 mins by LC-MS/MS analysis; type: ADME; details: microsomes, 10 min, 25 µM
[16] = target: T3, Adenosine receptor A3 (Homo sapiens) (UniProt P0DMS8); assay: Displacement of [3H]-HEMADO from human adenosine A3 receptor expressed in HEK293 cell membranes at 1 uM measured after 90 mins relative to control
T3 sequence (whole entry): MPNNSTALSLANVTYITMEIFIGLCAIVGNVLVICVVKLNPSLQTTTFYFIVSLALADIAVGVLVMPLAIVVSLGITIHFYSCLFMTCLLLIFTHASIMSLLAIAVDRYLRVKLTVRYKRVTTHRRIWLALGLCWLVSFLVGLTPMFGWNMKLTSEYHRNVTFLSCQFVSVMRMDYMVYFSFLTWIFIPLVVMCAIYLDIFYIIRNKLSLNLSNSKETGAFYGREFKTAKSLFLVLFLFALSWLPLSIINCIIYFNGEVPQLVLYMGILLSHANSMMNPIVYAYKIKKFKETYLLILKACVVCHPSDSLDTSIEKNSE

Chain of Adenosine receptor A2a (P29274 whole entry): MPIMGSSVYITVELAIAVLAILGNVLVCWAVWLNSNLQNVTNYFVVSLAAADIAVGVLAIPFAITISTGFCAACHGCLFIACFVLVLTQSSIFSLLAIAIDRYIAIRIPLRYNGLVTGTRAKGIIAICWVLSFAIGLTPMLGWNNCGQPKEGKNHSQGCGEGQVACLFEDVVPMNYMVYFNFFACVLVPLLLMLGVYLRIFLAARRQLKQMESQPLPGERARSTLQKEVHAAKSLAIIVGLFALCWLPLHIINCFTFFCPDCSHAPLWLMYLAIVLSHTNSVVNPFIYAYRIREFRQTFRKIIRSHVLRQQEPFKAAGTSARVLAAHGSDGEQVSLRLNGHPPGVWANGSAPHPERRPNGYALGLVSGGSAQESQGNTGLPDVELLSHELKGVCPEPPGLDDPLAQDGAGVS
Chain of Cytochrome P450 2D6 (P10635 whole entry): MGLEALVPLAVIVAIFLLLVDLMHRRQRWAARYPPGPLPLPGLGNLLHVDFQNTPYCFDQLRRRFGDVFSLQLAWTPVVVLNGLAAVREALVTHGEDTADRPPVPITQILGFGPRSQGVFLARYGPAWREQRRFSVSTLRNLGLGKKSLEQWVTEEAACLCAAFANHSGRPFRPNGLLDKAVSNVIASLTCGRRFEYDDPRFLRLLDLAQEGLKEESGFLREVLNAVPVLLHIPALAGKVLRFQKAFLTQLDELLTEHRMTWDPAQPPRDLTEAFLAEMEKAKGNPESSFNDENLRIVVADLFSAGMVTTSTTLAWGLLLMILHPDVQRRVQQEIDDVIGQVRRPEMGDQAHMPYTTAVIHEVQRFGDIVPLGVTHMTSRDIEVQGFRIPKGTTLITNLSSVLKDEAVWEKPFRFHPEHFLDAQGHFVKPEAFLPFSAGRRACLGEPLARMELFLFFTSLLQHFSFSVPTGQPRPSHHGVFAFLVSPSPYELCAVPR
Chain of hERG (KCNH2) (Q12809 whole entry): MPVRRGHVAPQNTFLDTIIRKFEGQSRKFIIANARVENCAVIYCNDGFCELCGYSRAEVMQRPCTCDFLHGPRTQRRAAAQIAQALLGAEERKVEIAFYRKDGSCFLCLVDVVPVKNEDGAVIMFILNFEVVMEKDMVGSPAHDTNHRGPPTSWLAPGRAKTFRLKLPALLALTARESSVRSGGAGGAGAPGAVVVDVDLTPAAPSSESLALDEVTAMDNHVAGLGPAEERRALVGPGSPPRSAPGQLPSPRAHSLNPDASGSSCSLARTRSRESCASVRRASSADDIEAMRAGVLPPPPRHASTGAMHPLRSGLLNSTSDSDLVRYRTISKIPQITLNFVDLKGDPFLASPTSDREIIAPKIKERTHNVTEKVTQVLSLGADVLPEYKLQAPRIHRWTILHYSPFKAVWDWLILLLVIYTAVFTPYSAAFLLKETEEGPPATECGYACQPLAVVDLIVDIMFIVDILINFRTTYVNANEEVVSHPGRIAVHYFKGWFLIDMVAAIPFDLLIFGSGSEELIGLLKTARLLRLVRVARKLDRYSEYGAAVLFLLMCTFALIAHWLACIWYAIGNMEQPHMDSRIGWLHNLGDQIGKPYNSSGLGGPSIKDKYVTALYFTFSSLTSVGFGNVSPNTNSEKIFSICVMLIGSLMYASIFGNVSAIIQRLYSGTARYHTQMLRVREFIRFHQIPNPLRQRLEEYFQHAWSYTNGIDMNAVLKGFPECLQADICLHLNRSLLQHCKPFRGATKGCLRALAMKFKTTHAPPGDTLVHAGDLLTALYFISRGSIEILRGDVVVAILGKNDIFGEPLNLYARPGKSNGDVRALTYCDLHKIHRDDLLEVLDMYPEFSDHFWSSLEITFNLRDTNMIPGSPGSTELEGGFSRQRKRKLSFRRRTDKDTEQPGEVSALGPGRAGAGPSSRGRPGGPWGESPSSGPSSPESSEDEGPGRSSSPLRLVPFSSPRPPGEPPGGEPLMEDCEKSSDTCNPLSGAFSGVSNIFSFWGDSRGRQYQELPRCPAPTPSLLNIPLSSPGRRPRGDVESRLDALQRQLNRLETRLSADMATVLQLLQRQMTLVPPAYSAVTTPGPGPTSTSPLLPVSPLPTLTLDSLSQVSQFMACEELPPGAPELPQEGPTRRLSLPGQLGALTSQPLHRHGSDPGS
Chain of Cytochrome P450 2C9 (P11712 whole entry): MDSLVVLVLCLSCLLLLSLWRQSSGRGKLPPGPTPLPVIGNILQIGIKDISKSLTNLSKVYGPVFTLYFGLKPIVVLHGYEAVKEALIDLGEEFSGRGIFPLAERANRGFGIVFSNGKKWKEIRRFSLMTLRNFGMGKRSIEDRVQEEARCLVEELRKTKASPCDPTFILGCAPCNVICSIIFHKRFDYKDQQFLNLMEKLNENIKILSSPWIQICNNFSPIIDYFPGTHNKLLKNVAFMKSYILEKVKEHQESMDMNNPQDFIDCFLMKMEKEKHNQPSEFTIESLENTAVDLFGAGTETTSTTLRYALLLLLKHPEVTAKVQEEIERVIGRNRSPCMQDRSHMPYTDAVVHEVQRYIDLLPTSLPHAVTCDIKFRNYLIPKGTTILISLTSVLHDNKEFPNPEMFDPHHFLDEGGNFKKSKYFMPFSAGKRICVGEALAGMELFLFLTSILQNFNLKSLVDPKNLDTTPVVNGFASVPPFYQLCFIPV
Chain of CYP2C19 (P33261 whole entry): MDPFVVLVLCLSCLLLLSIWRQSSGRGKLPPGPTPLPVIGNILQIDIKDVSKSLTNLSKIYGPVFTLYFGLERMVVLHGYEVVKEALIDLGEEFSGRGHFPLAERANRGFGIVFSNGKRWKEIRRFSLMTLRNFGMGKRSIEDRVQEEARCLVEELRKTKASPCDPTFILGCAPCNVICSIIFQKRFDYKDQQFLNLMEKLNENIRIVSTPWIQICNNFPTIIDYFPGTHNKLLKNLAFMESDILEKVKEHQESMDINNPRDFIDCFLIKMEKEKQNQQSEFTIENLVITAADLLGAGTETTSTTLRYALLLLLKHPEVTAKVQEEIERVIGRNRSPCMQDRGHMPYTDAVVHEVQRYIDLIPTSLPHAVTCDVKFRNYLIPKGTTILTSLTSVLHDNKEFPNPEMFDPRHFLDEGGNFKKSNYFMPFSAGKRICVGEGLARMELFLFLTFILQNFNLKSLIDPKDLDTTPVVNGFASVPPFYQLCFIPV

| Compound | Cmax [1] [nM] | IC50 at 40 min [2] [nM] | solubility thermodynamic at 4 h [3] [µM] | Ki [4] [nM] | Vd [5] [L/kg] | remaining at 1 h, 1 µM [6] [%] | inhibition at 2 h, 30 µM [7] [%] | bioavailability [8] [%] | half-life [9] [h] | Drug metabolism [10] [nmol/min/mg] | Ki [11] [nM] | Tmax [12] [h] | inhibition (INH) [13] | inhibition (INH) [14] | inhibition (INH) [15] | inhibition [16] [%] |
| --- | --- | --- | --- | --- | --- | --- | --- | --- | --- | --- | --- | --- | --- | --- | --- | --- |
| CCN(CC)C1CCC(C)(C(=O)Nc2nc3c(OC)ccc(N4CCOCC4)c3s2)CC1 (configuration not stated) | 2020 | > 50000 | 1810 (≈ 832 µg/mL) | 650 | 6.1 | 89 | 18 | 61 | 2.4 | 0.01 | 0.2 | 0.63 |  |  |  |  |
| COc1cnc(N2CCOCC2)c2sc(NC(=O)C(C)(C)Oc3ccc(F)cc3)nc12 | 1100 |  | < 6 | 2000 | 2.1 |  | < 10 | 21.7 | 5.4 | < 0.04 | 6.5 | 2.75 | Not Active | Not Active | Not Active | 46 |
| COc1ccc(N2CCOCC2)c2sc(NC(=O)C(C)(C)Oc3ccc(F)c(F)c3)nc12 | 1330 |  | < 6 |  | 2.1 |  |  | 17 | 5.5 | 0.09 | 2.4 | 0.5 | Not Active | Not Active | Not Active | 28 |
| COc1ccc(N2CCOCC2)c2sc(NC(=O)C3(C)CCC(C)(O)CC3)nc12 (configuration not stated) | 5400 | > 25000 | 111 (≈ 46.6 µg/mL) | 2000 | 1.5 | 88 | 26 | 63 | 0.6 | < 0.04 | 0.25 | 0.5 |  |  |  |  |
| COc1ccc(N2CCOCC2)c2sc(NC(=O)C(C)(C)Oc3ccc(F)cc3)nc12 | 190 |  | < 6 |  | 1.4 |  |  | 6 | 6.3 | 0.04 | 4.2 | 0.5 | Not Active | Not Active | Not Active | 11 |

From ChEMBL document CHEMBL4002602, “Design, Synthesis of Novel, Potent, Selective, Orally Bioavailable Adenosine A2A Receptor Antagonists and Their Biological Evaluation” (J Med Chem, 2017)
